Screening results deposited in PubChem by Johns Hopkins Ion Channel Center.
hERG protect: shields human hERG channel from block by proarrhythmic agents. Q12809. CHO-hERG, FluxOR thallium flux, dofetilide IC70 present. activation (rescue from dofetilide block), less the hit threshold, % at 10 µM. 0.51% of 310,000 active;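 active means activation above the mean of controls blocked by dofetilide plus 5 SD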;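 further: thallium influx through hERG after potassium depolarization seen as dye fluorescence rise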
KCNQ1 inh: inhibitors of human KCNQ1 potassium channel; CHO-K1 KCNQ1, FluxOR thallium flux fluorescence; stronger effect = higher value; B-score at 10 µM; 1.3% of 310,000 active; P51787;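 active means compounds whose thallium flux B-score, printed positive for inhibition, exceeds three library SD while starting fluorescence stays within three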;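 further: channel opened by potassium depolarization with thallium stimulus after 20 min compound exposure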
Kir21 inh: Kir2.1 (mouse) channel inhibition. AID 1672. 0.85% of 310,000 active. HEK293-Kir2.1, FluxOR thallium flux fluorescence; stronger effect = lower value. B-score at 10 µM. P35561;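 active means fluorescence ratio B-score at or below minus 3 SD of library scores, with starting-brightness B-score within 2 SD, cut at about -4.2 in these data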;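 further: channel flux triggered by added potassium and thallium sulfate stimulus; B-score of peak minus minimum fluorescence over baseline after thallium stimulus; more negative B-score means stronger Kir2.1 block with less thallium influx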
Target sequence (P35561 whole entry, looked up): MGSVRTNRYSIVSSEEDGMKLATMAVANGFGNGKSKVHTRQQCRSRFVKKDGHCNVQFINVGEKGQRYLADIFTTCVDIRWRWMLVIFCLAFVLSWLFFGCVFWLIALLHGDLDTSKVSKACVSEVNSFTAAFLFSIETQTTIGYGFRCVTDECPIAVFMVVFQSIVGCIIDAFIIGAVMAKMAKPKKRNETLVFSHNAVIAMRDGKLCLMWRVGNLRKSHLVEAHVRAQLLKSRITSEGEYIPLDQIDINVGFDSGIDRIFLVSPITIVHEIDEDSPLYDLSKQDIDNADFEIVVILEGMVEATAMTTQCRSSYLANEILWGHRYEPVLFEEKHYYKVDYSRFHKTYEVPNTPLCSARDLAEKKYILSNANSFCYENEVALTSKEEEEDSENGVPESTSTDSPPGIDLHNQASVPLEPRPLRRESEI
KCNK3 block: human KCNK3 channel inhibition, primary screen | CHO-KCNK3 thallium flux, FluxOR fluorescence; stronger effect = lower value | B-score at 10 µM | 0.84% of 340,000 active;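 active means B-score under library mean minus 4 SD, starting fluorescence ratio at most library mean plus 5 SD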;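 further: more negative B-score means stronger inhibition of thallium flux through KCNK3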
KCNK9 block: inhibitors of human KCNK9 two-pore domain potassium channel | Q9NPC2 | HEK293 KCNK9, FluxOR thallium flux fluorescence; stronger effect = lower value | B-score at 10 µM | 1.2% of 310,000 active | AID 488922;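 active means ratio B-score over 3 SD below the library mean, with starting fluorescence within 5 SD of its mean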;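 further: negative B-score means less thallium flux so channel inhibition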
Target sequence (Q9NPC2 whole entry, looked up, the tested form may be a part): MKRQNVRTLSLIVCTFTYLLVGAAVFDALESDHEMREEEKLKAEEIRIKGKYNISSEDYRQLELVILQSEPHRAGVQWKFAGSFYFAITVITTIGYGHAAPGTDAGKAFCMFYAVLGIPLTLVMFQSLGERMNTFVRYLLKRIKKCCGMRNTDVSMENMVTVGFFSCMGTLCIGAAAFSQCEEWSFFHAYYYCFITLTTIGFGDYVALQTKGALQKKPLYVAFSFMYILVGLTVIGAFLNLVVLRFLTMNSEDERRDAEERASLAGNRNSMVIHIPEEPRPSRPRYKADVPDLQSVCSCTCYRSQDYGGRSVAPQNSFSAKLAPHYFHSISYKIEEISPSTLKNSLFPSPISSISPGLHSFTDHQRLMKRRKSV
KCNQ1 pot: potentiates or activates the human KCNQ1 potassium channel; P51787; CHO-K1 KCNQ1, thallium flux FluxOR fluorescence; stronger effect = higher value; B-score at 10 µM; 0.35% of 310,000 active;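 active means fluorescence ratio B-score, a plate-corrected score, at least three library SD, with initial intensity B-score within 5 SD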
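Assay system: CHO-K1 cells stably expressing KCNQ1; Medium: assay buffer with matched DMSO; Also added: K+/Tl+ depolarizing stimulus; Dosing: single dose; Timing: dye 90 min, compound 20 min, room temperature; Measured by: kinetic FluxOR thallium fluorescence, 10-s 1-Hz baseline, 110-s post-stimulus read; Read-out: peak-minus-minimum fluorescence over initial fluorescence, negative-control normalized, B-scored.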
KCNK9 inh conf: confirmation of human KCNK9 potassium channel inhibitors; HEK293 KCNK9 cells, FluxOR thallium flux fluorescence; shares compounds with KCNK9 block; inhibition, % at 10 µM; 43% of 4,900 active;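 active means thallium signal inhibited by more than 5 SD of the compound-free buffer control wells, on both duplicate plates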;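 further: 0% = assay buffer control wells without compound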
Kir2-1 spec: selectivity of KCNK9 modulators against mouse Kir2.1; AID 492993; shares compounds with KCNK9 block; 4% of 4,900 active; inhibition, % at 10 µM; Kir2.1 cells, FluxOR thallium flux fluorescence;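 active means thallium signal drop more than 5 SD beyond the mean of the no-compound control wells, seen in both duplicate plates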;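 further: signal is fluorescence rise after thallium addition divided by baseline fluorescence; plate controls were assay buffer only for no effect and full block by chlorpromazine control for full effect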
HEK293 Tl ctr: second check of KCNK9 modulator effects in non-induced HEK293 cells; shares compounds with KCNK9 block; FluxOR thallium flux; inhibition, % at 10 µM; 40% of 4,900 active; AID 492997;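 active means thallium signal drop beyond 5 SD of the untreated control mean, on both duplicate plates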;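 further: plate controls were buffer only IC0 wells for no effect and SID17386958 at its maximal inhibitory level for full effect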
KCNK3 confirm: human KCNK3 channel inhibition, confirmation assay; shares compounds with KCNK3 block; CHO-KCNK3 thallium flux, FluxOR fluorescence; 0% buffer, 100% carvedilol maximal block; ratio percent of control, % at 10 µM; 99% of 2,400 active; AID 651638;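 active means ratio percent of control, averaged over triplicates, above buffer control mean plus 5 SD, cut at about 64% in these data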;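 further: ratio is the fluorescence rise from min to max over baseline after thallium stimulus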
KCNK3 uninduced: KCNK3 inhibitor counter-screen hit in non-induced cells; shares compounds with KCNK3 block; non-induced KCNK3 parental cells, FluxOR thallium flux; stronger effect = lower value; thallium flux ratio (lower = more inhibition) at 10 µM; 40% of 2,400 active; AID 651747;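 active means thallium flux ratio, averaged over three wells, more than 5 SD below the buffer control mean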;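 further: host cells are CHO cells without KCNK3 induction; ratio is peak minus trough fluorescence over baseline then normalized to buffer controls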
The depositor's hits bear a star; i = inactive; x = no result given; ! = repeats disagree. An excerpt weighted towards active compounds, which were near 3.8% of everything screened.

SMILES | hERG protect | KCNQ1 inh | Kir21 inh | KCNK3 block | KCNK9 block | KCNQ1 pot | KCNK9 inh conf | Kir2-1 spec | HEK293 Tl ctr | KCNK3 confirm | KCNK3 uninduced
CC(OC(=O)c1cc(Br)ccc1O)C(=O)Nc1ccc(S(=O)(=O)N2CCCC2)cc1 (stereo not given) | -5.2 | i | 1.22 | i | i | i | x | x | x | x | x
CC(NS(=O)(=O)c1c(N)n(C)c(=O)n(C)c1=O)c1ccccc1 (stereo not given) | -7.6 | i | -0.82 | i | i | i | x | x | x | x | x
CSc1nc2c(cc1C#N)C(=O)CC(C)(C)C2 | -7.0 | i | 0.06 | i | i | i | x | x | x | x | x
CCN(CC)S(=O)(=O)c1ccc2c(c1)nc(SC(C)C(=O)NCC1CCCO1)n2CC (stereo not given) | -10.8 | i | 0.39 | i | i | i | i | i | i | x | x
CCOC(=O)C1CCN(c2nc(-c3ccc(C)cc3)nc3ccccc23)CC1 | -14.9 | i | 0.22 | -9.21* | -8.16* | i | 48.5%* | i | 30.0%* | 108.3* | i
COc1cc(S(=O)(=O)N2CCN(Cc3ccc4c(c3)OCO4)CC2)c(C)cc1C | -6.7 | i | 1.06 | i | i | i | i | i | i | x | x
C/C(=N\Nc1cc(C)nc(-c2ccccc2)n1)c1cccc([N+](=O)[O-])c1 | -5.4 | i | -0.05 | -9.71* | -10.9* | i | 50.0%* | i | 32.0%* | 103.0* | i
COC(=O)/C(=C(O)\C=C\c1ccccc1[N+](=O)[O-])c1nc2ccccc2[nH]1 | -12.2 | i | -0.59 | i | i | i | x | x | x | x | x
O=C(Oc1ccc(-c2ccccc2)cc1)c1ccco1 | x | x | x | i | x | x | x | x | x | x | x
CCC(Oc1ccccc1)C(=O)Nc1ccccc1N1CCCC1 (stereo not given) | -12.0 | i | -5.46* | -12.7* | -11.5* | i | 59.0%* | 45.0%* | 74.0%* | 111.0* | i
Cc1c(C(=O)N(C)Cc2cccc(F)c2)oc2c(Cl)cccc12 | -10.3 | i | -3.15 | -10.7* | -13.9* | i | 47.0%* | i | 49.0%* | 104.0* | i
CCCN(c1nc(C)cc(OC)n1)S(=O)(=O)c1ccccc1 | -7.5 | i | -8.32* | -11.8* | i | i | x | x | x | 101.3* | i
O=C(COC(=O)c1cccs1)c1ccc2ccccc2c1 | -15.4 | i | -2.3 | -13.1* | -17.5* | i | 56.5%* | i | 29.5%* | 101.3* | i
COc1cccc(C(=O)Nc2cccc(-c3nnc(-c4ccccc4)o3)c2)c1 | -16.0 | i | -1.43 | -10.2* | -8.43* | i | 46.5%* | i | 30.0%* | 103.0* | 0.154*
COc1cccc(-c2nn(C)c3sc(C(=O)NCc4ccc5c(c4)OCO5)cc23)c1 | -17.8 | i | 0.54 | -11.2* | -12.5* | i | 57.5%* | i | 24.0%* | 99.0* | i
O=C(c1ccccc1OCc1ccc(Cl)cc1)N1CCN(c2ccccn2)CC1 | -17.7 | i | -1.75 | -9* | i | i | x | x | x | 119.0* | i
CN(C)Cc1ccccc1Sc1ccc2c(c1)CCCC2 | -2.7 | i | -1.25 | i | i | i | x | x | x | x | x
Cc1[nH]n(-c2ccc(Cl)cc2)c(=O)c1C(=O)c1ccccc1 | -8.3 | i | 0.97 | i | i | i | x | x | x | x | x
COc1ccc(Cn2nnnc2C(c2ccccn2)N2CCN(c3cc(Cl)ccc3C)CC2)cc1 (stereo not given) | -1.1 | i | 0.31 | -9.52* | -10.6* | i | 43.5%* | i | 44.0%* | 101.0* | i
CCCOC(=O)c1ccc(NC(=O)CN(C)Cc2cccs2)cc1 | -11.0 | i | -1.61 | -10.4* | -12.3* | i | 50.0%* | i | i | 93.7* | i
c1ccc(-c2csc(NC3CCCCC3)n2)cc1 | -6.3 | i | -0.64 | i | i | i | i | i | i | x | x
Cc1cc(C(=O)NCCC(c2ccccc2)c2ccccc2)c(C)o1 | -8.9 | i | 1.27 | i | i | i | x | x | x | x | x
O=C(O)C1CCC(Cn2c(SCc3cc(=O)n4cc(Cl)ccc4n3)nc3ccsc3c2=O)CC1 (stereo not given) | -7.7 | i | 1.24 | i | i | i | x | x | x | x | x
COc1ccc(NS(=O)(=O)c2cccs2)cc1S(=O)(=O)N1CCOCC1 | -5.6 | i | 0.24 | i | i | i | x | x | x | x | x
CC(Cc1cccs1)NC(=O)Nc1ccc(Cl)c(Cl)c1 (stereo not given) | -12.1 | i | -0.04 | -12.7* | -15.8* | i | 61.5%* | i | 42.5%* | 110.3* | 0.158*
SMILES | hERG protect | KCNQ1 inh | Kir21 inh | KCNK3 block | KCNK9 block | KCNQ1 pot | KCNK9 inh conf | Kir2-1 spec | HEK293 Tl ctr | KCNK3 confirm | KCNK3 uninduced
COc1ccc(Br)cc1CN(C)CC(=O)Nc1ccccc1Cl | -14.4 | i | -5.42* | i | -8.71* | i | 33.5%* | 36.5%* | 36.5%* | x | x
CCOC(=O)c1ccc(-n2c(C)nc3c(cnn3-c3ccccc3Cl)c2=O)cc1 | -16.5 | i | 1.19 | i | i | i | i | i | i | x | x
COc1cccc(C(=O)NCC(c2cccs2)N2CCc3ccccc32)c1 (stereo not given) | -7.0 | i | 2.1 | -13.9* | -17* | i | 55.5%* | i | 37.0%* | 134.7* | 0.121*
O=C(C1CC1)N(Cc1ccco1)c1nc(-c2ccccc2)cs1 | -10.2 | i | -1.3 | -9.55* | -11.8* | i | 30.5%* | i | 49.0%* | 109.3* | i
O=C(O)COn1c(-c2ccc(Cl)cc2)nc2ccc(Cl)cc21 | -11.3 | i | -0.12 | i | i | i | x | x | x | x | x
Cc1ccc(C(=O)C(C)OC(=O)CN2C(=O)NC3(CCCC3)C2=O)cc1C (stereo not given) | -15.1 | i | 1.37 | i | i | i | x | x | x | x | x
CCCn1c(=N)n(CC(O)COc2ccc(C)cc2)c2ccccc21 (stereo not given) | -7.0 | i | -3.94 | i | i | i | x | x | x | x | x
